Reference: ChEMBL document CHEMBL5512639, “Insights from structure-activity relationships and the binding mode of peptidic α-ketoamide inhibitors of the malaria drug target subtilisin-like SUB1” (Eur J Med Chem, 2024)
Calls of active or inactive are those of the source. No cut-off for these calls is given here. Numbered stars: 1 amine (or outer) side, 2 acyl side, 3 side chain; on linkers, the order of the positions; unused ones are H or OH. Square brackets hold non-standard residues; d marks the D form. Peptide text beside a SMILES is read from it. * marks the point of attachment. Asp(3,3-Me2) = CC(C)(C(=O)O)[C@H](N)C(=O)O; X3 = NC(=O)CC[C@H](N[*:1])C(=O)C(=O)[*:2]; Gly(cPent) = N[C@H](C(=O)O)C1CCCC1; X1 = C[C@H](N[*:1])C(=O)C(=O)[*:2]; Pentanoyl(4-Me) = CC(C)CCC(=O)*; Cha = N[C@@H](CC1CCCCC1)C(=O)O; Chg = N[C@H](C(=O)O)C1CCCCC1; OAll = C=CCO*

Legend:
[1] = test system: Subtilisin-like protease 1 (Plasmodium vivax); assay: Binding affinity to Plasmodium vivax SUB1 using Dabsyl-KLVGADDV-SLA-EDANS as substrate using catalytic domain assessed as bound half life by jump dilution assay
[2] = molecular target: T1, Subtilisin-like protease 1 (Plasmodium falciparum, UniProt O61142); assay: Inhibition of full length recombinant Plasmodium falciparum SUB1 using Dabsyl-KLVSADNIDIS-EDANS as substrate measured every 2 mins for 1 hr by FRET assay
T1 sequence (O61142 whole entry): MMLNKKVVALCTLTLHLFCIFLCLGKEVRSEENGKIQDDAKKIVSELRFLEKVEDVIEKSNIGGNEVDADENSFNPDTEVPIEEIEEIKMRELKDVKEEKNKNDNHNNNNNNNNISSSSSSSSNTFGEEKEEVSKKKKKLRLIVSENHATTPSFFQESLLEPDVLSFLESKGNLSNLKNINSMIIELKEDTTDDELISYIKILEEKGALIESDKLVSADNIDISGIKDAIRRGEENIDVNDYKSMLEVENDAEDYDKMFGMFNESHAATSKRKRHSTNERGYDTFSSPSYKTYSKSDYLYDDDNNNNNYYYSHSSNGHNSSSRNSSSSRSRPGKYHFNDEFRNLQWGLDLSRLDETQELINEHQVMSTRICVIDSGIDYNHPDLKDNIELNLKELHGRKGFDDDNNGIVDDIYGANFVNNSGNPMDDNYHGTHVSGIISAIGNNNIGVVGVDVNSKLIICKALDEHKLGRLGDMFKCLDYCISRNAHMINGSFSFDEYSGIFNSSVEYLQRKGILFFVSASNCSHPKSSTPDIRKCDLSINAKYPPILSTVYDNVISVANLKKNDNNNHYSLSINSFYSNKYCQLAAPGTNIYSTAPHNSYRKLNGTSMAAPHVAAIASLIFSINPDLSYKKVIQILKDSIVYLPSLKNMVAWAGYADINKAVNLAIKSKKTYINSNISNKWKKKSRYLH

Bos taurus = species: Bos taurus; assay: Inhibition of bovine Pancreas chymotrypsin using Nalpha-succinyl-Ala-Ala-Pro-phe-p-nitroanilide preincubated with compound for 15 mins followed by substrate addition and measured after 1 hr; conditions: time 75.0 min
Procedure, shortened: (§1)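 Enzyme in 100 mM Tris-HCl pH 8.0, 20 mM CaCl2: trypsin 5 μg/mL, chymotrypsin 0.5 μg/mL or elastase 5 μg/mL. Mixed with compound (2 μL of 10 mM stock into 98 μL) and preincubated 15 min. p-Nitroanilide substrate then added to 1 mM final. Absorbance at 405 nm followed for 1 h; DMSO and 2 mM PMSF as controls; triplicate.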

[3] = Inhibition of porcine Pancreas elastase using Nalpha-succinyl-Ala-Ala-Ala-p-nitroanilide preincubated with compound for 15 mins followed by substrate addition and measured after 1 hr; parameters: species or system Sus scrofa
Procedure, shortened: as §1

[4] = Selectivity ratio of IC50 for inhibition of full length recombinant Plasmodium vivax SUB1 expressed in Drosophila S2 cells using Dabsyl-KLVGADDV-SLA-EDANS as substrate to IC50 for inhibition of full length recombinant Plasmodium falciparum SUB1 using Dabsyl-KLVSADNIDIS-EDANS as substrate
[5] = test system: Subtilisin-like protease 1 (Plasmodium vivax); assay: Binding affinity to Plasmodium vivax SUB1 catalytic domain assessed as thermal stabilization by measuring change in melting temperature by differential scanning fluorimetry
[6] = Inhibition of full length recombinant Plasmodium vivax SUB1 expressed in Drosophila S2 cells using Dabsyl-KLVGADDV-SLA-EDANS as substrate measured every 2 mins for 1 hr by FRET assay
Plasmodium falciparum [7] = assay: Antiparasitic activity against Plasmodium falciparum infected in human Erythrocyte assessed as inhibition of merozoite egress from human Erythrocyte at 100 uM measured for 8 hrs by flow cytometry analysis relative to control; assay type: functional
Procedure, shortened: (§2)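 P. falciparum cultured in human RBCs, RPMI 1640 with 25 mM HEPES, 2.5% Albumax II, 100 μM hypoxanthine, 37 °C, 5% O2/5% CO2. Sorbitol-synchronized, plasmion-enriched late schizonts at 2% hematocrit, 1% parasitemia exposed to compound for 8 h. Fixed in glutaraldehyde, permeabilized, RNase-treated, stained with YOYO-1. Ring parasitemia by flow cytometry (100,000 events) vs DMSO. Triplicate; IC50 from 16 concentrations, 180 to 0.8 μM.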

[8] = Inhibition of elastase (unknown origin); parameters: species or system Homo sapiens
Sus scrofa [9] = species: Sus scrofa; assay: Inhibition of porcine Pancreas trypsin using Nalpha-benzoyl-L-arginine-p-nitroanilide hydrochloride preincubated with compound for 15 mins followed by substrate addition and measured after 1 hr; conditions: time 75.0 min
Procedure, shortened: as §1

[10] = Selectivity ratio, ratio of IC50 for porcine Pancreas elastase to IC50 for Plasmodium falciparum SUB1
Sus scrofa [11] = species: Sus scrofa; assay: Inhibition of porcine Pancreas elastase using Nalpha-succinyl-Ala-Ala-Ala-p-nitroanilide preincubated with compound for 15 mins followed by substrate addition and measured after 1 hr relative to control; conditions: time 75.0 min
Procedure, shortened: as §1

[12] = Metabolic stability in human serum measured after 24 hrs by LC-MS analysis; assay type: ADME, cell-free; conditions: read-out: Stability
Procedure, shortened: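 Pooled human serum prewarmed 20 min at 37 °C; peptide added to 0.6 mM final. Aliquots taken over 0-24 h and proteins precipitated with MeCN/H2O/formic acid. Supernatant lyophilized and analysed by LC-SWATH-MS. Intact peak area expressed as % of the 0 h value. Two independent experiments in duplicate, mean ± SEM.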

[13] = Selectivity ratio, ratio of IC50 for porcine Pancreas elastase to IC50 for Plasmodium vivax SUB1
[14] = test system: Subtilisin-like protease 1 (Plasmodium vivax); assay: Binding affinity to Plasmodium vivax SUB1 using Dabsyl-KLVGADDV-SLA-EDANS as substrate using catalytic domain assessed as dissociation constant (Koff) by jump dilution assay
Plasmodium falciparum [15] = assay: Antiparasitic activity against Plasmodium falciparum infected in human Erythrocyte assessed as inhibition of merozoite egress from human Erythrocyte measured for 8 hrs by flow cytometry analysis; assay type: functional, organism-based
Procedure, shortened: as §2

Plasmodium falciparum [16] = assay: Antiparasitic activity against Plasmodium falciparum infected in human Erythrocyte assessed as inhibition of merozoite egress from human Erythrocyte at 25 uM measured for 8 hrs by flow cytometry analysis relative to control; assay type: functional
Procedure, shortened: as §2

Plasmodium falciparum [17] = assay: Antiparasitic activity against synchronous parasite Plasmodium falciparum infected in human Erythrocyte at 100 uM incubated for 28 hrs followed by compound washout and measured after 38 hrs; assay type: functional
Procedure, shortened: (§3)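 Trophogony off-target check: synchronous 0-3 h post-invasion rings (2% hematocrit, 1% parasitemia) exposed to compound or matched DMSO (1% or 0.25% final) for 28 h. Cells then washed and recultured without compound for 38 h. Parasitemia read by YOYO-1 flow cytometry; growth inhibition expressed relative to DMSO.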

[18] = (§4) Selectivity index, ratio of INH for antiparasitic activity against Plasmodium falciparum infected in human Erythrocyte assessed as inhibition of merozoite egress from human Erythrocyte at 25 uM to INH for antiparasitic activity against synchronous parasite Plasmodium falciparum infected in human Erythrocyte at 25 uM; assay type: functional
Procedure, shortened: (§5)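 SI = 1 − (% trophogony inhibition / % T0-T8 egress inhibition), each at the same concentration. Trophogony arm: 0-3 h rings, 28 h exposure, washout, 38 h regrowth. Egress arm: late schizonts, 8 h exposure. Both read as parasitemia by flow cytometry vs DMSO.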

Plasmodium falciparum [19] = assay: Antiparasitic activity against synchronous parasite Plasmodium falciparum infected in human Erythrocyte at 25 uM incubated for 28 hrs followed by compound washout and measured after 38 hrs; assay type: functional
Procedure, shortened: as §3

[20] = as §4, with “100” for “25”; assay type: functional
Procedure, shortened: as §5

[21] = molecular target: T1, Subtilisin-like protease 1; assay: Inhibition of Plasmodium falciparum SUB1 assessed as inhibition constant

Row | SMILES | IC50 [2] | Ratio IC50 [4] | IC50 [6] | inhibition at 100 µM (Plasmodium falciparum [7]) | other results
1 | C=CCOC(=O)CC[C@H](NC(=O)[C@H](CC(=O)O)NC(=O)C(=O)[C@H](C)NC(=O)[C@H](C)NC(=O)[C@@H](NC(=O)[C@@H](NC(C)=O)C1CCCC1)[C@@H](C)O)C(N)=O | 570 nM | 9 | 50 nM | 37% | T1/2 [1]: 30 min; inhibition (Bos taurus): inactive; IC50 [3]: 36000 nM; ΔTm [5]: 14.3 °C; IC50 [8]: 820 nM; inhibition (Sus scrofa [9]): inactive; Ratio IC50 [10]: 63; inhibition (Sus scrofa [11]): Active; remaining at 24 h [12]: ~95%; Ratio IC50 [13]: 720; K [14]: 0.023 min⁻¹
2 | C[C@@H](NC[C@@H](O)[C@H](Cc1ccccc1)NC(=O)c1ccc(C(=O)N2CCN(C)CC2)cc1)c1ccccc1 | – | – | – | – | IC50 (Plasmodium falciparum [15]): 1.1 nM
3 | C=CCOC(=O)CC[C@H](NC(=O)[C@H](CC(=O)O)NC(=O)C(=O)[C@H](C)NC(=O)[C@H](C)NC(=O)[C@@H](NC(=O)[C@@H](NC(C)=O)[C@@H](C)CC)[C@@H](C)O)C(N)=O (Ac-ITA[X1]DE(OAll)-NH2) | 1950 nM | 9 | 180 nM | 13% | T1/2 [1]: 10 min; remaining at 24 h [12]: ~95%; K [14]: 0.074 min⁻¹
4 | C=CCOC(=O)CC[C@H](NC(=O)[C@H](CC(=O)O)NC(=O)C(=O)[C@H](C)NC(=O)[C@H](C)NC(=O)[C@@H](NC(=O)[C@H](CC1CCCCC1)NC(C)=O)[C@@H](C)O)C(N)=O (Ac-[Cha]TA[X1]DE(OAll)-NH2) | 34900 nM | 9 | 4080 nM | – | ΔTm [5]: 6.8 °C; inhibition (Plasmodium falciparum [7]): inactive
5 | C=CCOC(=O)CC[C@H](NC(=O)[C@H](CC(=O)O)NC(=O)C(=O)[C@H](C)NC(=O)[C@H](C)NC(=O)[C@@H](NC(=O)[C@@H](NC(C)=O)C1CCCCC1)[C@@H](C)O)C(N)=O (Ac-[Chg]TA[X1]DE(OAll)-NH2) | 1950 nM | 9 | 200 nM | 13% | –
6 | CC(=O)N[C@H](C(=O)N[C@H](C(=O)N[C@@H](C)C(=O)N[C@@H](C)C(=O)C(=O)N[C@@H](CC(=O)O)C(N)=O)[C@@H](C)O)C1CCCC1 (Ac-[Gly(cPent)]TA[X1]D-NH2) | 550 nM | – | 100 nM | 32% | T1/2 [1]: 20 min; K [14]: 0.034 min⁻¹
7 | CC[C@H](C)[C@H](NC(=O)[C@H](CC(=O)O)NC(=O)C(=O)[C@H](C)NC(=O)[C@H](C)NC(=O)[C@@H](NC(=O)[C@@H](NC(C)=O)C1CCCC1)[C@@H](C)O)C(N)=O (Ac-[Gly(cPent)]TA[X1]DI-NH2) | 17 nM | – | 14 nM | 99.8% | inhibition at 25 µM (Plasmodium falciparum [16]): 25%
8 | CC(=O)N[C@H](C(=O)N[C@H](C(=O)N[C@@H](C)C(=O)N[C@@H](C)C(=O)C(=O)N[C@@H](CC(=O)O)C(=O)N[C@H](C(N)=O)C1CCCC1)[C@@H](C)O)C1CCCC1 (Ac-[Gly(cPent)]TA[X1]D[Gly(cPent)]-NH2) | 10 nM | – | 12 nM | 100% | Activity (Plasmodium falciparum [17]): 6%; inhibition at 25 µM (Plasmodium falciparum [16]): 60%; Selectivity Index [18]: 1; IC50 (Plasmodium falciparum [15]): 22600 nM; ΔTm [5]: 12.7 °C; Activity (Plasmodium falciparum [19]): 0%; Selectivity Index [20]: 0.94
9 | C=CCOC(=O)CC[C@H](NC(=O)[C@H](CO)NC(=O)C(=O)[C@H](C)NC(=O)[C@H](C)NC(=O)[C@@H](NC(=O)[C@@H](NC(C)=O)C1CCCC1)[C@@H](C)O)C(N)=O (Ac-[Gly(cPent)]TA[X1]SE(OAll)-NH2) | 32200 nM | – | 10900 nM | 11% | –
10 | C=CCOC(=O)CC[C@H](NC(=O)[C@@H](NC(=O)C(=O)[C@H](C)NC(=O)[C@H](C)NC(=O)[C@@H](NC(=O)[C@@H](NC(C)=O)C1CCCC1)[C@@H](C)O)C(C)(C)C(=O)O)C(N)=O (Ac-[Gly(cPent)]TA[X1][Asp(3,3-Me2)]E(OAll)-NH2) | 1030 nM | – | 180 nM | 3% | –
11 | C=CCOC(=O)CC[C@H](NC(=O)[C@H](CC(=O)O)NC(=O)C(=O)[C@H](C)NC(=O)[C@H](C)NC(=O)[C@H](Cc1ccc(O)cc1)NC(=O)[C@@H](NC(C)=O)C1CCCC1)C(N)=O (Ac-[Gly(cPent)]YA[X1]DE(OAll)-NH2) | 150 nM | – | 25 nM | 44% | –
12 | C=CCOC(=O)CC[C@H](NC(=O)[C@H](CC(=O)O)NC(=O)C(=O)[C@H](C)NC(=O)[C@H](C)NC(=O)[C@@H](NC(=O)[C@@H](NC(C)=O)C1CCCC1)C1CCCC1)C(N)=O (Ac-[Gly(cPent)][Gly(cPent)]A[X1]DE(OAll)-NH2) | 100 nM | 1.25 | 80 nM | 46% | inhibition at 25 µM (Plasmodium falciparum [16]): 6%
13 | CC[C@H](C)[C@H](NC(=O)[C@H](CCCCN)NC(=O)CCC(C)C)C(=O)N[C@H](C(=O)N[C@@H](C)C(=O)N[C@@H](CCC(N)=O)C(=O)C(=O)N[C@@H](CC(=O)O)C(=O)N[C@@H](CC(=O)O)C(=O)N[C@@H](CCC(N)=O)C(=O)N[C@@H](CCC(N)=O)C(N)=O)[C@@H](C)O ({Pentanoyl(4-Me)}-KITA[X3]DDQQ-NH2) | – | – | – | – | Ki [21]: 10000 nM
